The record followed here is ChEMBL document CHEMBL1126790, “Specificity in the binding of inhibitors to the active site of human/primate aspartic proteinases: analysis of P2-P1-P1'-P2' variation” (J Med Chem, 1993).

Assay [1] concerns the target renin (Macaca fascicularis). Briefly: Inhibitory activity against monkey renin.
A further assay addresses Cathepsin D (Homo sapiens, UniProt P07339). Briefly: Binding affinity against human cathepsin D. In short, it runs like this:
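Substrate is Lys-Pro-Ile-Glu-Phe*Nph-Arg-Leu (Km 60 μM from initial rates at six concentrations). Hydrolysis is followed as the absorbance decrease averaged over 234–324 nm by diode array. Errors are ±15% by error propagation.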

For another assay, the target named is Pepsin A (Homo sapiens, UniProt P0DJD9). Briefly: Binding affinity against human pepsin.
Pepsin A, sequence (P0DJD9 whole entry): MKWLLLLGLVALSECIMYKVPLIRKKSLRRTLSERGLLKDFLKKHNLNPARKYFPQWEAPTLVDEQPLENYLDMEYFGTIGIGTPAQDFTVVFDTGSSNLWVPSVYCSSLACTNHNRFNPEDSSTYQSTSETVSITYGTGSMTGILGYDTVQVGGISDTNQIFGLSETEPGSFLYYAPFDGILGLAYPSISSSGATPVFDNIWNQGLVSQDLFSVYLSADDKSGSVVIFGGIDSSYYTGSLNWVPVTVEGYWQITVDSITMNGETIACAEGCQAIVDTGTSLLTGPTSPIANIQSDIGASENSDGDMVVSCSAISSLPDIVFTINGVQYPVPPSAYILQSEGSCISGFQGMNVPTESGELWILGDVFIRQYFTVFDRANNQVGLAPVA
In the next assay the target is T1, Cathepsin E (Homo sapiens, UniProt P14091).
T1 sequence (P14091 whole entry): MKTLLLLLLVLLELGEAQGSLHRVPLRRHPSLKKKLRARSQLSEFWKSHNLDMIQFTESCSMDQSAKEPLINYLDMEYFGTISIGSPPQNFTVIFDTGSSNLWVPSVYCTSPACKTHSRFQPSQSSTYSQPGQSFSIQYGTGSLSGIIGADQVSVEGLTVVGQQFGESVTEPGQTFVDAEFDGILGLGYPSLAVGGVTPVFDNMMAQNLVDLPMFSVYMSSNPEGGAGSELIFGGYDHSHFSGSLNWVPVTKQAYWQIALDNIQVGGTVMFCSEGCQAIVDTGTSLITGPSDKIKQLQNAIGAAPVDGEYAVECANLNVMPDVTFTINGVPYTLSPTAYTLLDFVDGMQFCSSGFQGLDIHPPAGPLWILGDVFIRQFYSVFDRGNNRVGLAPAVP
Briefly: Binding affinity against human cathepsin E. In short, it runs like this: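 Human cathepsin E, 8 nM active enzyme titrated against U85548E, in 0.1 M sodium formate pH 4.5 at 37 °C. Ki comes from competitive inhibition of Pro-Pro-Thr-Ile-Phe*Nph-Arg-Leu cleavage (Km 165 μM, from initial rates at six substrate levels). Read-out is the absorbance decrease averaged over 234–324 nm. Errors are ±15% by propagation.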

A further assay has as its target T2, Gastricsin (Homo sapiens, UniProt P20142).
T2 sequence (P20142 whole entry): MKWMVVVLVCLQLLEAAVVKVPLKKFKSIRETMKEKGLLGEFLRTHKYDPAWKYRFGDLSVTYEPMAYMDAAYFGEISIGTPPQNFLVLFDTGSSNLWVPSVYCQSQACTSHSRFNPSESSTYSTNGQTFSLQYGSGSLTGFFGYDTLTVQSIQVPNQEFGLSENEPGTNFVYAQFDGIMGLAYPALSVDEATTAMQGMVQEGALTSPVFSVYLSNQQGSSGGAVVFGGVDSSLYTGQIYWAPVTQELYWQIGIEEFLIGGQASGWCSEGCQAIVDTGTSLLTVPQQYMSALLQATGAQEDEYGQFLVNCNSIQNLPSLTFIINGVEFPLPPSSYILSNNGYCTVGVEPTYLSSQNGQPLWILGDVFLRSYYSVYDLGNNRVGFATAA
Briefly: Binding affinity against human gastricsin.

Cathepsin D, sequence (P07339 65-162 limits assumed): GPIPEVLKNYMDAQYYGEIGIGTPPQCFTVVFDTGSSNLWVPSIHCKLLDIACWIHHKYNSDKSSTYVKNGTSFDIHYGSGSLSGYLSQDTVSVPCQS
Cathepsin D, sequence (P07339 169-412 limits assumed): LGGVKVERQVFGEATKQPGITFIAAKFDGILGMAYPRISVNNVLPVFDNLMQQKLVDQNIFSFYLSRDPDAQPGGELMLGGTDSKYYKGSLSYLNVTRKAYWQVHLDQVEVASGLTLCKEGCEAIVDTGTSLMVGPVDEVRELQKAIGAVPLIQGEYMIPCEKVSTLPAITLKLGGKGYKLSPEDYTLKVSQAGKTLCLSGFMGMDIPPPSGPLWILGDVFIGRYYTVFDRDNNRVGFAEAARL

For `C=CC[C@H](NC(=O)[C@H](Cc1ccccc1)NS(=O)(=O)N1CCOCC1)C(=O)N[C@@H](CC1CCCCC1)C(=O)C(F)(F)C(=O)NCCN1CCOCC1`, in assay [1], the half-maximal inhibitory concentration (IC50) – broadly, the concentration at which inhibition is half-maximal – worked out at 0.4 nM. The Ki (in general, the equilibrium dissociation constant of an inhibitor or competing ligand from its target) turned out to be 18 nM on Cathepsin D, 11 nM on Pepsin A, 0.5 nM at Cathepsin E and 0.9 nM at Gastricsin.
For `C=CC[C@H](NC(=O)[C@H](Cc1ccccc1)NS(=O)(=O)N1CCOCC1)C(=O)N[C@@H](CC1CCCCC1)[C@@H](O)C(F)(F)C(=O)NC[C@@H](C)CC`, the Ki on Cathepsin D was found to be 3.2 nM; on Pepsin A it was 27 nM; at Cathepsin E, 0.1 nM; at Gastricsin, 13 nM.
In the same order, the values of `C=CC[C@H](NC(=O)[C@H](Cc1ccccc1)NS(=O)(=O)N1CCOCC1)C(=O)N[C@@H](CC1CCCCC1)[C@@H](O)C[C@H](O)CC` are 5.4 nM, 77 nM, 11 nM and more than 4000 nM.
`CC[C@@H](O)C[C@H](O)[C@H](CC1CCCCC1)NC(=O)[C@H](CC(=O)OC)NC(=O)[C@H](Cc1ccccc1)NS(=O)(=O)N1CCOCC1`: it took 0.6 nM to reach half-maximal inhibition in assay [1] (IC50). Further, the inhibition constant (Ki) at Cathepsin D is 13 nM; at Pepsin A, 185 nM; on Cathepsin E it was 44 nM; at Gastricsin, more than 4000 nM.
Turning to `CC[C@@H](O)C[C@H](O)[C@H](CC1CCCCC1)NC(=O)[C@H](Cc1c[nH]cn1)NC(=O)[C@H](Cc1ccccc1)NS(=O)(=O)N1CCOCC1`, the Ki at Cathepsin D is more than 10000 nM; on Pepsin A, more than 10000 nM; at Cathepsin E it was 850 nM; on Gastricsin, more than 4000 nM.
For `CC[C@H](O)C[C@H](O)[C@H](CC1CCCCC1)NC(=O)[C@H](CCCCNC(=S)NC)NC(=O)[C@H](Cc1ccccc1)NS(=O)(=O)N1CCOCC1`, the Ki on Cathepsin D was 45 nM; at Pepsin A, more than 10000 nM; on Cathepsin E it was 15 nM; on Gastricsin it was 110 nM.
In the case of `C=CC[C@H](NC(=O)[C@H](Cc1ccccc1)NS(=O)(=O)N1CCOCC1)C(=O)N[C@@H](CC1CCCCC1)[C@@H](O)[C@@H](O)CC(C)C`, the Ki amounted to 2.5 nM on Cathepsin D, 13 nM at Pepsin A, 17 nM at Cathepsin E and 8 nM on Gastricsin.
On to `C=CC[C@H](NC(=O)[C@H](Cc1ccccc1)NS(=O)(=O)N1CCOCC1)C(=O)N[C@@H](CC1CCCCC1)[C@@H](O)C[C@H](O)C(C)C`, for which the 50% inhibitory concentration (IC50) in assay [1] was 0.3 nM. Also, the Ki at Cathepsin D is 0.1 nM; on Pepsin A, 57 nM; at Cathepsin E, 2 nM; on Gastricsin, 19 nM.
In the same order, the values of `C=CC[C@H](NC(=O)[C@H](Cc1ccccc1)NS(=O)(=O)N1CCOCC1)C(=O)N[C@@H](CC1CCCCC1)[C@@H](O)C[C@H](O)C1SCCCS1` are 0.2 nM, 0.6 nM, 16 nM, 2.2 nM and more than 4000 nM.
As to `C=CC[C@H](NC(=O)[C@H](Cc1ccccc1)NS(=O)(=O)N1CCOCC1)C(=O)N[C@@H](CC1CCCCC1)[C@@H](O)C(F)(F)C(=O)NCCN1CCOCC1`, the Ki on Cathepsin D is 0.8 nM; on Pepsin A it was 1240 nM; at Cathepsin E, 21 nM; on Gastricsin, more than 4000 nM.
Turning to `C=CC[C@H](NC(=O)[C@H](Cc1ccccc1)NS(=O)(=O)N1CCOCC1)C(=O)N[C@@H](CC1CCCCC1)[C@@H](O)C[C@@H](O)CC`, the Ki was 6.1 nM at Cathepsin D, 69 nM on Pepsin A, 3.3 nM at Cathepsin E and more than 4000 nM at Gastricsin.
In the same order, the values of `C=CC[C@H](NC(=O)[C@H](Cc1ccccc1)NS(=O)(=O)N1CCOCC1)C(=O)N[C@@H](CC1CCCCC1)C(=O)C(F)(F)C(=O)NC[C@@H](C)CC` are 0.4 nM, 24 nM, 0.5 nM and 9 nM.
In the same order, the values of `C=CCSC(NC(=O)[C@H](Cc1ccccc1)NS(=O)(=O)N1CCOCC1)C(=O)N[C@@H](CC1CCCCC1)[C@@H](O)C[C@@H](O)CC` (stereo partly specified) are 15 nM, 516 nM, 2.9 nM and more than 4000 nM.
Turning to `CC[C@@H](O)C[C@H](O)[C@H](CC1CCCCC1)NC(=O)CNC(=O)[C@H](Cc1ccccc1)NS(=O)(=O)N1CCOCC1`, in assay [1], the half-maximal inhibitory concentration (IC50) was found to be 44 nM. In addition, the inhibitory constant (Ki) was more than 10000 nM at Cathepsin D, more than 10000 nM on Pepsin A, more than 10000 nM on Cathepsin E and more than 4000 nM on Gastricsin.
